Experimental data from paper PMC6226115 (Clinical and Translational Science, 2018).
“And” between values parts separate entries of the source, which are not always exact repeats. Identical values can stand only once.

Legend:
[1] = target: T1, GlyT1 (Rattus norvegicus, UniProt P28572); assay: Inhibition of [3H]-glycine uptake in rat primary cortical neurons; type: cell-based; settings: IC50, inhibition of [3H]-glycine uptake, mean
T1 sequence (P28572 1-638): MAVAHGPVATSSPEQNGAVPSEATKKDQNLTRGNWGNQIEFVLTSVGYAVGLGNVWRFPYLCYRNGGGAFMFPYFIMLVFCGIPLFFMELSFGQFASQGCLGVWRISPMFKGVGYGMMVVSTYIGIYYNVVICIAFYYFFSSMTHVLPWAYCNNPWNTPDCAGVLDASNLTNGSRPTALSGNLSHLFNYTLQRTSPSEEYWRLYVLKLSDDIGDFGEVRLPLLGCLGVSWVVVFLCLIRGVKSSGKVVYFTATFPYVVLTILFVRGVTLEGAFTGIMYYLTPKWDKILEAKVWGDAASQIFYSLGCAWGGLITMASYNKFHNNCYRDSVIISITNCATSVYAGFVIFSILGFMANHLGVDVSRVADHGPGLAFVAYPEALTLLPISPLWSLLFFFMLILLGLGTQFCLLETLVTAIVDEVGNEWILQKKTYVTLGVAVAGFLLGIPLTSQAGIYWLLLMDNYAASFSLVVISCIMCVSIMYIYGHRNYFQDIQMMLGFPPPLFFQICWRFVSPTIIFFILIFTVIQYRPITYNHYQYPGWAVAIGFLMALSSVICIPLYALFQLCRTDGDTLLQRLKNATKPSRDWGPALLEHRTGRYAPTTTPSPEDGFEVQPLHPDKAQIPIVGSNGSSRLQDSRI
Summary of the method: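 Cortical neurons from E18 rats were differentiated in vitro for 7, 11 or 18 days, then run as a scintillating-plate uptake assay: 20 min incubation, inhibitor 0.9–3000 nM in HBSS with 5 mM alanine, and 200 nM [3H]glycine (0.01 mCi/mL) with counting over 57 min. IC50s came from four-parameter fits per experiment and were then averaged.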

[2] = test system: glycine in CSF; assay: Phase I pharmacodynamics: glycine in CSF; type: in vivo, human; settings: for E 14, increase in glycine in CSF from baseline at 14 hours: 14 h after first dose; for E 14, increase in glycine in CSF from baseline at 14 hours / E max, maximum increase in glycine in CSF from baseline / Ratio of AUECdiff, 0–14 (glycine in CSF) / E 312, increase in glycine in CSF from baseline at 312 hours: mean (SD); for E max, maximum increase in glycine in CSF from baseline / Ratio of AUECdiff, 0–14 (glycine in CSF): after first dose; for E 312, increase in glycine in CSF from baseline at 312 hours: before last dose (steady state trough)
Summary of the method: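 Healthy male volunteers took 5, 10, 25 or 50 mg orally each morning for 14 days in sequential ascending groups. CSF was drawn by lumbar catheter: three predose samples ~30 min apart, then hourly to 14 h after the first dose. A single lumbar puncture was taken before the day-14 dose. Glycine was measured by validated HPLC-MS/MS as its Marfey's derivative and expressed as % change from baseline (mean of three predose values).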

[3] = Compound levels in rat plasma and CSF; type: in vivo; settings: plasma, po
Summary of the method: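 Adult male Wistar rats (200–220 g) were given a single oral dose of 0.2, 0.6 or 2 mg/kg in 0.5% Natrosol with 0.01% Tween-80 (n = 8 per group). At 90 min, under s.c. inactin/ketavet anaesthesia, blood and cisterna magna CSF were taken. Plasma was stored at −20°C and CSF at −70°C. Drug was measured by HPLC-MS/MS, and CSF/plasma ratio was derived.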

[4] = target: T2, human GlyT2 (Homo sapiens, UniProt Q9Y345); assay: Inhibition of [3H]-glycine uptake in HEK cells overexpressing human GlyT2; type: cell-based
T2 sequence (Q9Y345 1-797): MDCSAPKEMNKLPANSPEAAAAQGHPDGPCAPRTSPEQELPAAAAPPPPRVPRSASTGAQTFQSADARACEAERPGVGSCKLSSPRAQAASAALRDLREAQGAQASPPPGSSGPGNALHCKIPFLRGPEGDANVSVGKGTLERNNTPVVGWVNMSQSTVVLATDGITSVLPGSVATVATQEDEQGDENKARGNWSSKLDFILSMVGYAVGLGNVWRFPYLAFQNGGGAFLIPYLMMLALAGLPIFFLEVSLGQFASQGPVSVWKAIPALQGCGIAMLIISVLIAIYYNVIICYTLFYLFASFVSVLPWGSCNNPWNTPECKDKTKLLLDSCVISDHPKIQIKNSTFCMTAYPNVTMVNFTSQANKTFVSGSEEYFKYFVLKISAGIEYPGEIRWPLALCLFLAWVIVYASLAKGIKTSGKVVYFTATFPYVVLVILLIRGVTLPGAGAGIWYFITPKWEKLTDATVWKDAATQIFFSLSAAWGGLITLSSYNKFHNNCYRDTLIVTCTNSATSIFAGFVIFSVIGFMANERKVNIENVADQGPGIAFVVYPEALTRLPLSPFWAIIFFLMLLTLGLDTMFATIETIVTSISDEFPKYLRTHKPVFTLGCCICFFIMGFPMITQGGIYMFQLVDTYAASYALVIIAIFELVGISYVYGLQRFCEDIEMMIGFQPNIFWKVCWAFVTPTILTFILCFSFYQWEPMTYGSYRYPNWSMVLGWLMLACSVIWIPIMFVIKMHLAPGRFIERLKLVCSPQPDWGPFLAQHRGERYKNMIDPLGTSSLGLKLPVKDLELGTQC
Summary of the method: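 HEK cells overexpressing human GlyT2 were grown on scintillating microplates and incubated 20 min with inhibitor at 0.9–3000 nM in HBSS containing 5 mM alanine. Uptake was started with 250 nM [3H]glycine (0.0125 mCi/mL), and counting ran immediately over 57 min. IC50 came from a four-parameter log(inhibitor)-response fit.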

[5] = previously observed; cited from earlier work

## C[C@@H](Oc1ccc(S(C)(=O)=O)cc1C(=O)N1C[C@@H]2C[C@]2(c2cc(C(F)(F)F)on2)C1)C(F)(F)F [BI 425809]
[1]
  IC50: 5.2 ± 1.2 nM
[2]; 5 mg, N = 6
  E 14, increase in glycine in CSF from baseline at 14 hours: 18.0 (32.1) %
  E max, maximum increase in glycine in CSF from baseline: 35.3 (26.4) %
  Ratio of AUECdiff, 0–14 (glycine in CSF): 16.0 (17.4) %
[2]; 10 mg once daily, N = 4
  E 312, increase in glycine in CSF from baseline at 312 hours: 57% and 57.0 (48.3) %
[2]; 10 mg, N = 6
  E 14, increase in glycine in CSF from baseline at 14 hours: 39.8 (14.5) %
  E max, maximum increase in glycine in CSF from baseline: 62.3 (15.3) %
  Ratio of AUECdiff, 0–14 (glycine in CSF): 37.0 (12.1) %
[2]; 25 mg once daily, N = 6
  E 312, increase in glycine in CSF from baseline at 312 hours: 38% and 37.9 (45.8) %
[2]; 25 mg, N = 6
  E 14, increase in glycine in CSF from baseline at 14 hours: 60.9 (60.7) %
  Ratio of AUECdiff, 0–14 (glycine in CSF): 53.0 (30.5) %
[2]; 25 mg, N = 8
  E max, maximum increase in glycine in CSF from baseline: 136 (107) %
[2]; 50 mg once daily, N = 5
  E 312, increase in glycine in CSF from baseline at 312 hours: 123% and 123 (52.5) %
[2]; 50 mg, N = 5
  E 14, increase in glycine in CSF from baseline at 14 hours: 50.6 (33.8) %
  E max, maximum increase in glycine in CSF from baseline: 91.9 (89.9) %
  Ratio of AUECdiff, 0–14 (glycine in CSF): 47.0 (35.3) %
[2]; healthy volunteers, single oral doses, over dose groups
  Time at which CSF glycine levels reached their maximum: 6 to 10 h
[3]; 0.2 mg/kg
  concentration at 90 min: 79 nM
[3]; 0.6 mg/kg
  concentration at 90 min: 217 nM
[3]; 2 mg/kg
  concentration at 90 min: 723 nM
[4]
  IC50: > 10000 nM
[5]
  Attainment of steady state after administration: ≤ 8 days
  Half-life: ~ 40 hours
